# Measurements from ChEMBL document CHEMBL4699498 (J Med Chem, 2020).
# pIC50: −log10 of the molar value. Activity calls are given as the source filed them. The rule behind the calls is not given here.
# Legend:
# MDA-MB-436 = test: Antiproliferative activity against human MDA-MB-436 cells assessed as cell growth inhibition incubated for 7 days by CCK-8 assay; type: functional, cell-based; settings: MDA-MB-436, 168 h
# How it was run: (§1)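 Cells were sub-cultured at least twice and seeded for 24 h before dosing. Compounds came from 10 mM DMSO stocks, given as 10 points of 3-fold serial dilution starting at 10-20 μM. Incubation was about 7 days (Capan-1 13 days) at 37 °C, 5% CO2. Read-out was CCK-8 absorbance at 450 nm, as % growth versus DMSO wells (duplicate wells). IC50 was fitted by nonlinear regression; three independent experiments.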
# [1] = biological target: T1, Protein cereblon/Poly [ADP-ribose] polymerase 1 (Homo sapiens, UniProt P09874+Q96SW2); test: Protac activity at CRBN/PARP1 in human MDA-MB-436 cells assessed as induction of PARP1 degradation at 10 nM incubated for 24 hrs by Western blot analysis relative to control; type: cell-based
# How it was run: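 MDA-MB-436 cells (RPMI-1640, 10% FBS) seeded 24 h, then exposed to compound at 1, 10, 100 and 1000 nM for 24 h. Lysates in RIPA with protease inhibitors, 20-30 µg protein by SDS-PAGE, PARP1 immunoblot with β-tubulin loading control; PARP1/β-tubulin ratio normalized to DMSO control set at 100.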
# Target sequence in this assay (P09874 2-1014 limits assumed): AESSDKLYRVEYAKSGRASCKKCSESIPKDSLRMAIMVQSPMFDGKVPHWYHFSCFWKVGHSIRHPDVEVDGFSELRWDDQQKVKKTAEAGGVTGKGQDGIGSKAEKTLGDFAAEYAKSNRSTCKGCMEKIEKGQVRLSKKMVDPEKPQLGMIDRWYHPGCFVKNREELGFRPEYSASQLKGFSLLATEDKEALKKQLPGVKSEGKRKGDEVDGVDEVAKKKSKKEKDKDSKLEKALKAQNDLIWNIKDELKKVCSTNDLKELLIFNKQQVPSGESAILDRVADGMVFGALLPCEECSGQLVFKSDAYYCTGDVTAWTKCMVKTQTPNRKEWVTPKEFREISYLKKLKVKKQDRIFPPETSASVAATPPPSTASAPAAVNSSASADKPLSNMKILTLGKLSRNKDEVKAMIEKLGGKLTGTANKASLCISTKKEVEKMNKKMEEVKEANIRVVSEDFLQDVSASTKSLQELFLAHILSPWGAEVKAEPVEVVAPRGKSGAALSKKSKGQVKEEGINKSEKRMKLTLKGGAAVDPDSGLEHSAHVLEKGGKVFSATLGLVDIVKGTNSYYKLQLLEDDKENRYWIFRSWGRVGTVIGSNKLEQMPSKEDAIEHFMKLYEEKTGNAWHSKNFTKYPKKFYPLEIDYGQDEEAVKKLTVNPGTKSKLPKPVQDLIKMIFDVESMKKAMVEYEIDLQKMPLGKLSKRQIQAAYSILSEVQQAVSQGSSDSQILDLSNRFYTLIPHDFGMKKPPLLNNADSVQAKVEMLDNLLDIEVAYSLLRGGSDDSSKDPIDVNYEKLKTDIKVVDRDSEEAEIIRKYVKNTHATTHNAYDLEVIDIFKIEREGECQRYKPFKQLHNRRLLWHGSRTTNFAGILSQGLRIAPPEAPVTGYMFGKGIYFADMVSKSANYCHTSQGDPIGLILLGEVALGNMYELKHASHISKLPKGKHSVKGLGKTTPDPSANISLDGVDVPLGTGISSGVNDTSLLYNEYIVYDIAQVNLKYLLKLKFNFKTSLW
# Target sequence in this assay (Q96SW2 whole entry partner): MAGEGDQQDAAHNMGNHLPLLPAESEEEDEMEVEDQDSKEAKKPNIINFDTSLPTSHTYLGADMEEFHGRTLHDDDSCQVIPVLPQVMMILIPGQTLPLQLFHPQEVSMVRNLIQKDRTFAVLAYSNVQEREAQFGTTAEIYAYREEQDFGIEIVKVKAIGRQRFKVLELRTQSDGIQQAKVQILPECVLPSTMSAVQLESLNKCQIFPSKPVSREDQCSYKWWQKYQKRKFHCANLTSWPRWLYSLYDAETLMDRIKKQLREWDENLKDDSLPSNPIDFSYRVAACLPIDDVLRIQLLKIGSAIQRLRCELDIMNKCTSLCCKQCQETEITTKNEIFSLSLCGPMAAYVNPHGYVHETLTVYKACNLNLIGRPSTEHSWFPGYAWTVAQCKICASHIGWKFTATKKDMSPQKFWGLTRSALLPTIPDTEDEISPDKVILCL
# [2] = biological target: T1, Protein cereblon/Poly [ADP-ribose] polymerase 1; test: Protac activity at CRBN/PARP1 in human CAPAN-1 cells assessed as induction of PARP1 degradation incubated for 24 hrs by Western blot analysis; type: cell-based
# How it was run: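 Capan-1 cells were treated 24 h (1-1000 nM, or a wider dose range for DC50). Lysis was in RIPA buffer with protease inhibitors, and 20-30 μg protein was blotted. PARP1 was normalized to β-tubulin and to DMSO control, quantified by densitometry. DC50 came from two independent experiments.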
# Target sequence in this assay (P09874 whole entry): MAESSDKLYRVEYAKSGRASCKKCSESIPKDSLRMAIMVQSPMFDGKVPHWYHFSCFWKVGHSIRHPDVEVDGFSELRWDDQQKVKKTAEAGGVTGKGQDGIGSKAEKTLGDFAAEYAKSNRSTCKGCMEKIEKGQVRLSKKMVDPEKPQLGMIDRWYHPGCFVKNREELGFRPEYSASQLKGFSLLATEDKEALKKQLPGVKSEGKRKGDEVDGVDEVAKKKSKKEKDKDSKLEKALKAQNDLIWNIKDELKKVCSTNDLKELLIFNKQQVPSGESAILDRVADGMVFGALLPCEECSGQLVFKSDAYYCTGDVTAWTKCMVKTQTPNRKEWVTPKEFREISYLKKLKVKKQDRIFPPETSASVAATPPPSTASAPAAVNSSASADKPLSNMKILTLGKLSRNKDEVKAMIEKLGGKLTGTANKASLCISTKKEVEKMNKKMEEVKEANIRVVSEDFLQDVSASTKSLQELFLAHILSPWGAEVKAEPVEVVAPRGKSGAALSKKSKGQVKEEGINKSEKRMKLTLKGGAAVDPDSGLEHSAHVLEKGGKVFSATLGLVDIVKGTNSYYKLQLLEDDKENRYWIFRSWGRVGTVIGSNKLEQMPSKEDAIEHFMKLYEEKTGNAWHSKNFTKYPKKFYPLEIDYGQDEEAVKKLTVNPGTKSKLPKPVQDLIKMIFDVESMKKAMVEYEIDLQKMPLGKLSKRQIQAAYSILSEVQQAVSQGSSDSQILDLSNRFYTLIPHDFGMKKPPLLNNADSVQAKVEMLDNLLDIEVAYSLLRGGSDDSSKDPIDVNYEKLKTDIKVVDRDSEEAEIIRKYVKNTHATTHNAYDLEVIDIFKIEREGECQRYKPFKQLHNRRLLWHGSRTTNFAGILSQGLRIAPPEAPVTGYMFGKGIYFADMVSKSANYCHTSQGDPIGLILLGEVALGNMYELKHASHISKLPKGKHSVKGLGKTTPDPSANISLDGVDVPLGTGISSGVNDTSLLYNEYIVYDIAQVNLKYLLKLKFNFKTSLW
# Target sequence in this assay (Q96SW2 whole entry): as the sequence (Q96SW2 whole entry partner) above
# [3] = biological target: T1, Protein cereblon/Poly [ADP-ribose] polymerase 1; test: Protac activity at CRBN/PARP1 in human SW-620 cells assessed as induction of PARP1 degradation incubated for 24 hrs by Western blot analysis; type: cell-based
# How it was run: (§2)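 Concentration-response over a wide range, 24 h exposure; PARP1 quantified by western blot and normalized to β-tubulin density; DC50 derived from two biologically independent experiments.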
# Target sequence in this assay (P09874 whole entry): as the sequence (P09874 whole entry) above
# Target sequence in this assay (Q96SW2 whole entry): as the sequence (Q96SW2 whole entry partner) above
# [4] = biological target: T1, Protein cereblon/Poly [ADP-ribose] polymerase 1; test: Protac activity at CRBN/PARP1 in human MDA-MB-436 cells assessed as induction of PARP1 degradation at 100 nM measured after 5 days by Western blot analysis; type: cell-based; settings: time 5.0 day
# How it was run: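 MDA-MB-436 cells kept at 100 nM for up to 5 days; PARP1 followed by western blot against β-tubulin.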
# Target sequence in this assay (P09874 2-1014 limits assumed): as the sequence (P09874 2-1014 limits assumed) above
# Target sequence in this assay (Q96SW2 whole entry partner): as the sequence (Q96SW2 whole entry partner) above
# [5] = biological target: T1, Protein cereblon/Poly [ADP-ribose] polymerase 1; test: Protac activity at CRBN/PARP1 in human MDA-MB-231 cells assessed as induction of PARP1 degradation measured after 24 hrs by Western blot analysis; type: cell-based; how it was run: as §2
# Target sequence in this assay (P09874 whole entry): as the sequence (P09874 whole entry) above
# Target sequence in this assay (Q96SW2 whole entry): as the sequence (Q96SW2 whole entry partner) above
# [6] = biological target: T1, Protein cereblon/Poly [ADP-ribose] polymerase 1; test: Protac activity at CRBN/PARP1 in human HCC1937 cells assessed as induction of PARP1 degradation at 30 nM incubated for 1 to 24 hrs by Western blot analysis; type: cell-based; settings: time hrs 1-24
# Target sequence in this assay (P09874 2-1014 limits assumed): as the sequence (P09874 2-1014 limits assumed) above
# Target sequence in this assay (Q96SW2 whole entry partner): as the sequence (Q96SW2 whole entry partner) above
# [7] = biological target: T1, Protein cereblon/Poly [ADP-ribose] polymerase 1; test: Protac activity at CRBN/PARP1 in human 22Rv1 cells assessed as induction of PARP1 degradation at 30 nM incubated for 1 to 24 hrs by Western blot analysis; type: cell-based; settings: time hrs 1-24
# Target sequence in this assay (P09874 2-1014 limits assumed): as the sequence (P09874 2-1014 limits assumed) above
# Target sequence in this assay (Q96SW2 whole entry partner): as the sequence (Q96SW2 whole entry partner) above
# [8] = biological target: T1, Protein cereblon/Poly [ADP-ribose] polymerase 1; test: Protac activity at CRBN/PARP1 in human MDA-MB-231 cells assessed as induction of PARP1 degradation at 30 nM incubated for 1 to 24 hrs by Western blot analysis; type: cell-based; settings: time hrs 1-24
# Target sequence in this assay (P09874 2-1014 limits assumed): as the sequence (P09874 2-1014 limits assumed) above
# Target sequence in this assay (Q96SW2 whole entry partner): as the sequence (Q96SW2 whole entry partner) above
# [9] = biological target: T1, Protein cereblon/Poly [ADP-ribose] polymerase 1; test: Protac activity at CRBN/PARP1 in human SW-620 cells assessed as induction of PARP1 degradation at 30 nM incubated for 24 hrs in presence of 0.1 to 1 uM CRBN ligand pomalidomide by Western blot analysis; type: cell-based
# Target sequence in this assay (P09874 2-1014 limits assumed): as the sequence (P09874 2-1014 limits assumed) above
# Target sequence in this assay (Q96SW2 whole entry partner): as the sequence (Q96SW2 whole entry partner) above
# [10] = biological target: T1, Protein cereblon/Poly [ADP-ribose] polymerase 1; test: Protac activity at CRBN/PARP1 in human SW-620 cells assessed as induction of PARP1 degradation at 30 nM incubated for 24 hrs in presence of proteasome inhibitor carfilzomib by Western blot analysis; type: cell-based
# CWR22R = test: Antiproliferation activity against human 22Rv1 assessed as cell growth inhibition incubated for 7 days by CCK-8 assay; type: functional, cell-based; settings: time 7.0 day; how it was run: as §1
# L02 = test: Cytotoxicity against human L02 cells assessed as reduction in cell viability incubated for 120 hrs by CCK-8 assay; type: cell-based; settings: l02, 120 h
# [11] = Plasma concentration in ICR mouse at 25 mg/kg, ip at 0.25 hrs postinjection by LC-tandem mass spectrometry analysis; type: ADME, organism-based
# [12] = Cmax in ICR mouse at 25 mg/kg, ip by LC-tandem mass spectrometry analysis; type: ADME, organism-based; parameters: route intraperitoneal, dose 25 mg/kg; settings: in vivo
# How it was run: (§3)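 Female ICR mice (20-23 g, 6-7 weeks old, n = 3) received a single 25 mg/kg intraperitoneal dose formulated in 5% DMSO/15% Solutol HS15/80% D5W. Plasma was sampled at 0.5, 1, 2, 4, 6, 8 and 24 h and protein-precipitated with methanol. Compound was quantified by LC-MS/MS against a standard curve.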
# [13] = Plasma concentration in ICR mouse at 25 mg/kg, ip at 4 hrs postinjection by LC-tandem mass spectrometry analysis; type: ADME, organism-based; how it was run: as §3
# [14] = AUC (0 to infinity) in ICR mouse at 25 mg/kg, ip by LC-tandem mass spectrometry analysis; type: ADME, organism-based; parameters: time infinity, route intraperitoneal, dose 25 mg/kg; settings: in vivo; how it was run: as §3
# CAPAN-1 [15] = test: Antitumor activity against Capan1 cells xenografted in Balb/c mouse assessed as tumor growth inhibition at 25 mg/kg, ip administered 5 times a week for 3 weeks; type: functional, organism-based
# How it was run: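 Male BALB/c nude mice (5-6 weeks old) carried subcutaneous Capan-1 xenografts (5×10^6 cells, right armpit). At ~150 mm³ they were randomized (6 per group). Dosing was 100 mg/kg by oral gavage daily for 21 days, or 25 mg/kg intraperitoneally 5 times a week for 3 weeks. Vehicle was 5% DMSO/20% PEG400/10% Cremophor EL/65% saline. Tumor volume was (length/2)×width², measured 2-3 times weekly.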
# [16] = Acute toxicity in Balb/c mouse assessed as weight loss at 25 to 50 mg/kg, ip administered 5 times a week for 3 weeks; type: organism-based; settings: in vivo, 504 h, dose 25-50 mg/kg
# How it was run: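 Male BALB/c nude mice (5–6 weeks) received 5×10^6 Capan-1 cells s.c. in the right armpit. At a mean tumour volume of about 150 mm³, mice were randomised by tumour volume and body weight, 6 per group. Dosing was i.p. in 5% DMSO/20% PEG400/10% Cremophor EL/65% saline, once daily five times per week for 3 weeks. Body weight was measured 2–3 times weekly.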
# CAPAN-1 [17] = test: Potentiation of cisplatin induced antitumor activity against CAPAN-1 cells xenografted in Balb/c mouse at 50 mg/kg, ip qd administered for 5 days measured on day 16; type: functional, organism-based; settings: time 16.0 day
# How it was run: (§4)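 Male BALB/c nude mice carried Capan-1 xenografts (5×10^6 cells s.c.), randomized at ~150 mm³ (6 per group). Treatment was 25 or 50 mg/kg intraperitoneally or 100 mg/kg by oral gavage, once daily on days 0-4. Cisplatin 6 mg/kg in saline was given intraperitoneally on day 2, 45 min after the partner drug. Tumor volume and body weight were measured 2-3 times weekly.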
# [18] = Acute toxicity in Balb/c mouse xenografted with Capan1 cells assessed as mean weight loss at 50 mg/kg, ip qd administered for 5 days in presence of cisplatin measured on day 10 relative to control; type: organism-based; settings: in vivo, 240 h, time 10 day; how it was run: as §4
# [19] = Plasma concentration in ICR mouse at 25 mg/kg, ip at 24 hrs postinjection by LC-tandem mass spectrometry analysis; type: ADME, organism-based; how it was run: as §3
smiles,measurement,setting,value
O=C(CCCCCCCCCCC(=O)N1CCN(C(=O)c2cc(Cc3n[nH]c(=O)c4ccccc34)ccc2F)CC1)NCCNc1cccc2c1C(=O)N(C1CCC(=O)NC1=O)C2=O (configuration not stated),pIC50,MDA-MB-436,7.72
same,Activity,[1],> 99%
same,DC50,[2],6.72 nM
same,DC50,[3],0.509 nM
same,Activity,[4],Active
same,DC50,[5],0.228 nM
same,Activity,[6],Active
same,Activity,[7],Active
same,Activity,[8],Active
same,Activity,[9],inactive
same,Activity,[10],inactive
same,Activity,CWR22R,Active
same,Activity,L02,Non-Toxic
same,concentration at 0.25 h,[11],2100 nM
same,Cmax,[12],1840 ng/mL
same,concentration at 4 h,[13],182 nM
same,AUC(0-inf),[14],5360 ng·h/mL
same,Activity,CAPAN-1 [15],Active
same,Activity,[16],Non-Toxic
same,Activity,CAPAN-1 [17],Active
same,Activity,[18],12%
same,concentration at 24 h,[19],> 10 nM
